Source: ChEMBL document CHEMBL1268865, “Cytotoxic 3,4-seco-Atisane Diterpenoids from Croton barorum and Croton goudotii” (J Nat Prod, 2010)

Key:
[1] = tested on: KB; assay: Cytotoxicity against human KB cells after 72 hrs; format: functional, cell-based
How it was run: (§1)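 KB, HT29, A549 and HL60 lines were sourced from ATCC, with Taxotere as the reference compound. IC50 is the concentration that reduced cell growth by 50%, reported as the mean of duplicate experiments.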

[2] = tested on: A549; assay: Cytotoxicity against human A549 cells after 72 hrs; format: functional, cell-based; conditions: A549, 72 h; how it was run: as §1
[3] = tested on: K562; assay: Cell cycle arrest in human K562 cells assessed as accumulation at S phase at 4 uM after 24 hrs using propidium iodide staining by flow cytometry (reference value: 56.7%); format: functional
[4] = tested on: K562; assay: Cell cycle arrest in human K562 cells assessed as accumulation at G0/G1 phase at 4 uM after 24 hrs using propidium iodide staining by flow cytometry (reference value: 30.1%); format: functional
[5] = tested on: K562; assay: Cell cycle arrest in human K562 cells assessed as accumulation at G2/M phase at 4 uM after 24 hrs using propidium iodide staining by flow cytometry (reference value: 12.1%); format: functional
[6] = tested on: HL-60; assay: Cytotoxicity against human HL60 cells after 72 hrs; format: functional, cell-based; conditions: HL-60, 72 h; how it was run: as §1
[7] = tested on: HT-29; assay: Cytotoxicity against human HT-29 cells after 72 hrs; format: functional, cell-based; conditions: HT-29, 72 h; how it was run: as §1

C=C1C(=O)[C@]23CC[C@@H](C(=C)C)[C@]4(C)CCC(=O)O[C@@]42C[C@H]1C[C@@H]3OC(C)=O [CROTOBARIN]
IC50 [1]: 2500 nM | IC50 [2]: 790 nM | Activity [3]: 25.7% | Activity [4]: 12.3% | Activity [5]: 56.5% | IC50 [6]: 560 nM | IC50 [7]: 2100 nM

C=C1C(=O)[C@@]23CC[C@@H]1C[C@@]21OC(=O)CC[C@@]1(C)[C@H](C(=C)C)CC3 [CROTOGOUDIN]
IC50 [1]: 1500 nM | IC50 [2]: 540 nM | Activity [3]: 31.8% | Activity [4]: 22.2% | Activity [5]: 33.6% | IC50 [6]: 490 nM | IC50 [7]: 1900 nM

CC(=O)O[C@@]12CO[C@@H]1C[C@H](O)[C@@]1(C)C(=O)[C@H](O)C3=C(C)[C@@H](OC(=O)[C@H](O)[C@@H](NC(=O)OC(C)(C)C)c4ccccc4)C[C@@](O)([C@@H](OC(=O)c4ccccc4)[C@H]21)C3(C)C [DOCETAXEL]
IC50 [1]: 290 nM | IC50 [2]: 370 nM | IC50 [6]: 520 nM | IC50 [7]: 920 nM
